In ChEMBL document CHEMBL1811848 (Bioorg Med Chem Lett, 2011):
The source made the active and inactive calls. The rule behind the calls is not given here.

Legend:
[1] = target: T1, Peroxisome proliferator-activated receptor alpha (Homo sapiens, UniProt Q07869); assay: Transactivation of human PPARalpha expressed in human HepG2 cells co-transfected with PPRE3-TK-Luc by luciferase reporter gene assay; type: cell-based
T1 sequence (Q07869 whole entry): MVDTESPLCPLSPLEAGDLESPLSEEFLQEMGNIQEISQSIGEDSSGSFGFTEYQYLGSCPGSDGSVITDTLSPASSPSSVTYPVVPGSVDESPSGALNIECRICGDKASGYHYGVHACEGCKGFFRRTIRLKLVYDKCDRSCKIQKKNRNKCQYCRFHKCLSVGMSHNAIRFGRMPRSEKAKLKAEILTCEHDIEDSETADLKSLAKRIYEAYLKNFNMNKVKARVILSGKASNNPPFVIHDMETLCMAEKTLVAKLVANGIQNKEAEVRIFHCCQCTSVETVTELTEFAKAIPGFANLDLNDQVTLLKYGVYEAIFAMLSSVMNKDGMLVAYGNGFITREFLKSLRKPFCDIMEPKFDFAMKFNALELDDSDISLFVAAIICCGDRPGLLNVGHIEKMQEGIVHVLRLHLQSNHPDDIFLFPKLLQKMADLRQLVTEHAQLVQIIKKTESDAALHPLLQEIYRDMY

[2] = target: T2, Peroxisome proliferator-activated receptor alpha (Homo sapiens) (UniProt Q07869); assay: Transactivation of human PPARalpha expressed in human HepG2 cells co-transfected with PPRE3-TK-Luc by luciferase reporter gene assay relative to WY14643; type: cell-based
T2 sequence (whole entry): T1 sequence (Q07869 whole entry)
Procedure, shortened: (§1)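 Same HepG2 hPPARα or hPPARγ / PPRE3-TK-luc luciferase transactivation assay. Efficacy expressed as percent of maximal response, normalized to 100% for the reference agonist: WY-14643 for α, rosiglitazone for γ.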

[3] = target: T3, Peroxisome proliferator-activated receptor gamma (Homo sapiens, UniProt P37231); assay: Transactivation of human PPARgamma expressed in human HepG2 cells co-transfected with PPRE3-TK-Luc by luciferase reporter gene assay; type: cell-based
T3 sequence (P37231 whole entry): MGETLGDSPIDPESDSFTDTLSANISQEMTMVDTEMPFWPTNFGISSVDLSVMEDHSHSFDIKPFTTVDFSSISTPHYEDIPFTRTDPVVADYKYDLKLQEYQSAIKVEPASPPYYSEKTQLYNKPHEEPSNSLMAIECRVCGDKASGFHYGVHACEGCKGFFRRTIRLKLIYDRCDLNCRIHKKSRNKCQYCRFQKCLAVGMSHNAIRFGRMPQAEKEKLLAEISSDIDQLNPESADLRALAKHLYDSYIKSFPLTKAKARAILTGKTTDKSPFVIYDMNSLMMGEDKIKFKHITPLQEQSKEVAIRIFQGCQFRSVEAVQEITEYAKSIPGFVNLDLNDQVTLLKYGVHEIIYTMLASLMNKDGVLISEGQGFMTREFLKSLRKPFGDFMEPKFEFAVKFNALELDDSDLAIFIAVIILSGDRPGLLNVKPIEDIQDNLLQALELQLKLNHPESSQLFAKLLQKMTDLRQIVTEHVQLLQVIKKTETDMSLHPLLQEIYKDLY
Procedure, shortened: (§2)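 HepG2 cells transfected with pSG5 vector carrying hPPARα, hPPARγ or hPPARδ cDNA, co-transfected with PPRE3-TK-luc. Firefly luciferase activity measured with a commercial kit. β-galactosidase activity read on an ELISA reader. Controls: WY14643 (α), rosiglitazone (γ), GW501516 (δ).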

[4] = target: T4, Peroxisome proliferator-activated receptor gamma (Homo sapiens) (UniProt P37231); assay: Transactivation of human PPARgamma expressed in human HepG2 cells co-transfected with PPRE3-TK-Luc by luciferase reporter gene assay relative to Rosiglitazone; type: cell-based; procedure, shortened: as §1
T4 sequence (whole entry): T3 sequence (P37231 whole entry)

[5] = target: T5, Peroxisome proliferator-activated receptor delta (Homo sapiens) (UniProt Q03181); assay: Transactivation of human PPARdelta expressed in human HepG2 cells co-transfected with PPRE3-TK-Luc by luciferase reporter gene assay; type: cell-based; procedure, shortened: as §2
T5 sequence (whole entry): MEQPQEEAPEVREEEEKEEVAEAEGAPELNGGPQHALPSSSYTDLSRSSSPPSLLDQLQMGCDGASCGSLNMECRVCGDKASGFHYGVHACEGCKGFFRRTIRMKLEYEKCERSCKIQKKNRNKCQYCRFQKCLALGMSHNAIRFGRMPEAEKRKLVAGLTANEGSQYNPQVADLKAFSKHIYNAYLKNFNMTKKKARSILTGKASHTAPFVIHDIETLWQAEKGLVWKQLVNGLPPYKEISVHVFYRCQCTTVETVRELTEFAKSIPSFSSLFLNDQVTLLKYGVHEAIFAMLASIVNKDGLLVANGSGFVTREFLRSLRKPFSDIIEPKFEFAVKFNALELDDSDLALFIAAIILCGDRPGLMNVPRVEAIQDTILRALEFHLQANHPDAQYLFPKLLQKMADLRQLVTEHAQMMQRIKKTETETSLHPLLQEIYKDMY

Mus musculus [6] = assay: Reduction in serum triglyceride level in Swiss albino mouse at 10 mg/kg, po administered for 6 days relative to control; type: functional; parameters: scale not given: the % may be the effect or the level left
Procedure, shortened: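 Male Swiss albino mice aged 6–8 weeks were given 10 mg/kg/day orally for 6 days. Serum triglyceride was expressed as % change versus vehicle controls, mean of n = 6.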

Mus musculus [7] = assay: Antihyperglycemic activity in db/db mouse assessed as reduction in glucose level at 3 mg/kg/day, po administered for 6 days relative to control; type: functional; parameters: scale not given: the % may be the effect or the level left
Procedure, shortened: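 Male db/db mice aged 6–8 weeks were dosed orally once daily for 6 days. Plasma glucose was then measured and expressed as % change versus vehicle-treated controls.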

Row | EC50 [1] [nM] | Emax [2] [%] | EC50 [3] [nM] | Emax [4] [%] | Activity [5] | SMILES | Activity (Mus musculus [6]) [%] | Activity (Mus musculus [7]) [%]
1 | 0.026 | 134 | 0.0015 | 107 | inactive | CCO[C@@H](Cc1ccc(OCc2nc(-c3cccs3)oc2C)cc1)C(=O)O | 72 | 
2 |  | 106 | 0.0003 | 88 | inactive | CCO[C@@H](Cc1ccc(OCc2nc(-c3sccc3C)oc2C)cc1)C(=O)O | 72 | 
3 | 1.9 | 114 | 0.6 | 87 | inactive | CCO[C@@H](Cc1ccc(OCCc2nc(-c3ccsc3)oc2C)cc1)C(=O)O | 62 | 
4 | 0.1 | 126 | 0.05 | 104 | inactive | CCO[C@@H](Cc1ccc(OCCc2nc(-c3cccs3)oc2C)cc1)C(=O)O | 78 | 
5 | 20 | 93 | 3 | 104 | inactive | CCO[C@@H](Cc1ccc(OCc2nc(-c3ccc(-c4ccccc4)s3)oc2C)cc1)C(=O)O | 57 | 
6 | 22 |  | 4.5 |  | inactive | CCO[C@@H](Cc1ccc(OCCc2nc(-c3ccc(-c4ccccc4)s3)oc2C)cc1)C(=O)O | 62 | 
7 |  | 151 | 0.0002 | 120 | inactive | CCO[C@@H](Cc1ccc(OCc2nc(-c3ccc(C)s3)oc2C)cc1)C(=O)O | 69 | 67
8 | 3 | 147 | 2.7 | 99 | inactive | CCO[C@@H](Cc1ccc(OCc2nc(-c3ccsc3)oc2C)cc1)C(=O)O | 70 | 
9 |  | 96 | 0.0001 | 192 | inactive | CCO[C@@H](Cc1ccc(OCCc2nc(-c3sccc3C)oc2C)cc1)C(=O)O | 67 | 
10 |  |  |  |  |  | CCO[C@@H](Cc1ccc(OCCc2ccc(OS(C)(=O)=O)cc2)cc1)C(=O)O [TESAGLITAZAR] |  | 55
